Screening data: PubChem BioAssay, Sanford-Burnham Center for Chemical Genomics
Apaf-1 act = activates human Apaf-1 apoptosome; activity change, negative = activation, % at 20 µM; hit rate 0.31% among 330,000; Apaf-1 apoptosome caspase-3 activation, DEVD-Rh110 fluorescence; hits give low values; O14727;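 active = activity change at or below -40% at 20 µM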
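Material: reconstituted apoptosome of Apaf-1, cytochrome c, caspase-9, procaspase-3; times: 30 min preincubation, 50 min reaction, room temperature; measured by: fluorescence, 540 nm emission, 480 nm excitation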
Rh110 interf act = Rh110 signal interference in Apaf-1 activator counter-screen; shares compounds with Apaf-1 act; Rh110 fluorescence interference, quenched caspase reaction, Ex480/Em540; fluorescence interference (activity change), % at 20 µM, hits read low; 980 tested, under 10 active;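 active = mean activity change at or below -40% when tested at 20 µM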
Apaf-1 act conf = confirmation of human Apaf-1 activators; shares compounds with Apaf-1 act; reconstituted apoptosome caspase-3 activity, DEVD-Rh110 fluorescence; hits give low values; activity change, negative = activation, % at 20 µM; hit rate 5% among 980;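 active = mean activity change at or below -40%, meaning activation of 40% or more, at 20 µM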
Large screens that a line does not name were inactive (follow-up assays come after a bar, where shown). These entries were drawn from the full list.

N#Cc1c(N)n(CCNC(=O)c2cccs2)c2nc3ccccc3nc12	none
CCN1CCN(CCNC(=O)c2ccc(/C=C3\Sc4ccccc4N(Cc4ccccc4F)C3=O)cc2)CC1	none
CCCCCc1cc(=O)oc2c(C(CCN3CCCC(C)C3)c3cc(OC)c(OC)c(OC)c3)c(OC)cc(OC)c12 (centres undefined)	none
Cc1ccccc1NC(=O)CSc1nnc(NC(=O)c2ccco2)s1	Apaf-1 act -65.8 | Rh110 interf act inactive | Apaf-1 act conf inactive
O=[N+]([O-])c1c(NCCCO)cc(Sc2nc3ccccc3s2)c2nonc12	none
C#CCOCCOCCOCCNc1nc(N2CCN(C(=O)CCCCCCCCCCNC(=O)[C@H](CCCCN)n3cc(CCO)nn3)CC2)nc(N2CCN(C(=O)CCCCCCCCCCNC(=O)[C@H](CCCCN)n3cc(C[C@@H](C)CC)nn3)CC2)n1	none
Cc1[nH]n(-c2ccccc2)c(=O)c1N=Nc1nccs1	none
O=C(CSc1c[nH]c2ccccc12)N1CCOCC1	Apaf-1 act -42 | Rh110 interf act inactive | Apaf-1 act conf inactive
CCOc1ccccc1CNC(=O)C1CCN(c2nnc(C)c3c(C)n(-c4ccc(C)cc4)nc23)CC1	none
COc1ccc(NC(=O)CSc2nc3c(c(-c4cccs4)c2C#N)CN(C)CC3)cc1OC	none
O/C=c1\ccc2cccc3nc(C(F)(F)F)nc1c23	none
CCOC(=O)CNC(=O)C1c2ccccc2C(=O)N(c2ccc(OC)cc2)C1c1ccc(OC)cc1 (centres undefined)	Apaf-1 act -42 | Rh110 interf act inactive | Apaf-1 act conf inactive
O=C(O)c1ccc(NC2=C(n3nnc4ccccc43)C(=O)c3ccccc3C2=O)cc1	none
O=C1NC(=Nc2ccccc2)S/C1=C/c1cccs1	Apaf-1 act -300.3 | Rh110 interf act inactive | Apaf-1 act conf inactive
CCS(=O)(=O)c1nc(S(=O)(=O)c2ccc(Cl)cc2)c(N2CCc3ccccc3C2)s1	Apaf-1 act -406.2 | Rh110 interf act inactive | Apaf-1 act conf inactive
Cc1cc(C)c(S(=O)(=O)/N=C2/C=C(SCC(=O)O)C(=O)c3ccccc32)cc1C	none
CN(c1ccccc1)c1cc(Br)nc(Br)c1	Apaf-1 act -47 | Rh110 interf act inactive | Apaf-1 act conf inactive
COc1ccc(C(CNC(=O)c2cccc(NS(=O)(=O)c3ccc(Br)cc3)c2)N(C)C)cc1 (centres undefined)	Apaf-1 act -143.1 | Rh110 interf act inactive | Apaf-1 act conf inactive
CC(=O)Nc1ccc(S(=O)(=O)Nc2nc3ccccc3nc2Nc2ccc(C(=O)O)c(O)c2)cc1	none
CCOC12NC(=O)CC(=O)N1C(c1ccccc1)=CS2 (centres undefined)	Apaf-1 act -294 | Rh110 interf act inactive | Apaf-1 act conf inactive
O=S(=O)(c1ccc2nc(-c3ccco3)c(-c3ccco3)nc2c1)N1CCOCC1	none
COc1ccc(-c2cc3c(nn2)-c2ccccc2C3=O)cc1	none
C[C@H](O)CC(=O)O	none
Oc1ccc(/C=N\Nc2cc(N3CCOCC3)nc(N3CCOCC3)n2)c(O)c1	none
CCOC(=O)c1[nH]c2ccc(OC)cc2c1NC(=O)c1nonc1C	Apaf-1 act -143.6 | Rh110 interf act inactive | Apaf-1 act conf inactive
CCC(C)NC(=O)C1CCN(S(=O)(=O)c2cccc3cccnc23)CC1 (centres undefined)	Apaf-1 act -456 | Rh110 interf act inactive | Apaf-1 act conf inactive
COc1ccc(C(=O)Nn2cnc3scc(-c4cccs4)c3c2=O)c(O)c1	Apaf-1 act -391 | Rh110 interf act inactive | Apaf-1 act conf inactive
C#CCOCCOCCOCCNc1nc(N2CCN(C(=O)CCCCCCCCCCNC(=O)[C@H](CCCCN)n3cc(CCCC(=O)O)nn3)CC2)nc(N2CCN(C(=O)CCCCCCCCCCNC(=O)[C@H](CCCN=C(N)N)n3cc(C[C@@H](C)CC)nn3)CC2)n1	none
CCOC(=O)N1CCN(C(=O)C2CCN(S(=O)(=O)c3ccc(OCC)cc3)CC2)CC1	Apaf-1 act -164.4 | Rh110 interf act inactive | Apaf-1 act conf inactive
CC1(C)S[C@@H]2[C@H](NC(=O)[C@H](N)c3ccccc3)C(=O)N2[C@H]1C(=O)O	none
CCOC(=O)CNc1ccc2c(c1)OCO2	none
COc1cc(/C=N/N=C(N)N)ccc1OCc1ccc(Cl)cc1	none
O=C(NC1(O)C(=O)c2ccccc2C1=O)c1ccc(C(F)(F)F)cc1	none
CCOC(=O)c1sc(NC(=O)c2ccco2)c(C#N)c1C	Apaf-1 act -211 | Rh110 interf act inactive | Apaf-1 act conf inactive
NC(=O)CC1Nc2cccc3cccc(c23)NC1=O (centres undefined)	none
Cc1cc(C(=O)Nc2ccccc2N2CCCCC2)no1	Apaf-1 act -512 | Rh110 interf act inactive | Apaf-1 act conf inactive
CCCCc1c(C)nn(-c2nnc3c4ccccc4n(CC)c3n2)c1C	none
OC(CNc1ccccc1)COc1ccc(OCC(O)CNc2ccccc2)cc1 (centres undefined)	Apaf-1 act -141.3 | Rh110 interf act inactive | Apaf-1 act conf inactive
Nc1ccn([C@H]2C[C@H](O)[C@@H](CO)O2)c(=O)n1	none
COc1cc(/C=C2/C(=O)N(c3ccccc3)N=C2C)ccc1OS(=O)(=O)c1ccccc1	none
CC(C)C[C@@H]1CN=C(N)N1C[C@@H]1CCCN1C[C@@H](C(C)C)N1C[C@@H](Cc2ccccc2)N(CCCC2CCCC2)C1=N	none
CCCNC(=O)OC[C@H]1O[C@H](CCO/N=C(\C)CCN2CCc3nc(-c4ccccc4)c(-c4ccccc4)cc3C2)C=C[C@@H]1Oc1ccc(OC)cc1	none
O=C(CSc1nc2ccccc2s1)N/N=C/c1ccco1	Apaf-1 act -62.1 | Rh110 interf act inactive | Apaf-1 act conf inactive
CN(C)C=Nc1ccc2nc3c(cc2c1)[nH]c1ccccc13	none
C#CCOCCOCCOCCNc1nc(N2CCN(C(=O)CCCCCCCCCCNC(=O)[C@H]([C@@H](C)CC)n3cc(CCCCN=C(N)N)nn3)CC2)nc(N2CCN(C(=O)CCCCCCCCCCNC(=O)[C@H](CCCCN)n3cc(C)nn3)CC2)n1	none
OC(CNC1CCCc2ccccc21)COc1ccc2ccccc2c1 (centres undefined)	none
O=C(N/N=C/c1ccccc1O)C1(O)c2ccccc2-c2ccccc21	Apaf-1 act -59 | Rh110 interf act inactive | Apaf-1 act conf inactive
O=C1c2ccccc2-c2nnc(-c3ccc(O)cc3)cc21	none
Cc1ccc(C)n1-c1nn(S(=O)(=O)c2cccc3cccnc23)c2cccc(F)c12	Apaf-1 act -40.4 | Rh110 interf act inactive | Apaf-1 act conf inactive
Cc1cc2occ(CC(=O)NC3CCCc4ccccc43)c2cc1C (centres undefined)	Apaf-1 act -163.8 | Rh110 interf act inactive | Apaf-1 act conf inactive
Cc1cc(N2CCCC2)ccc1NC(=O)COc1ccccc1	none
CCOC(=O)C1(Cc2ccccc2C)CCCN(C(=O)c2ccc3nccnc3c2)C1 (centres undefined)	Apaf-1 act -330.4 | Rh110 interf act inactive | Apaf-1 act conf inactive
Cc1ccc(NC(=O)N2CCCC2C(=O)Nc2ccc3c(c2)OCCO3)cc1 (centres undefined)	Apaf-1 act -82.8 | Rh110 interf act inactive | Apaf-1 act conf inactive
CCn1c2ccccc2c2cc(NC(C)=O)ccc21	Apaf-1 act -226 | Rh110 interf act inactive | Apaf-1 act conf inactive
Clc1ccc(-c2cn3nc4c(nc3n2)CCCC4)cc1	none
COc1ccc(CCN(C)C(=O)c2cccc(S(=O)(=O)NCc3ccccc3)c2)cc1OC	none
O=[N+]([O-])c1cc(Br)c(O)c(C=Nc2ccc(N3CCOCC3)cc2)c1	none
CCC(C)Sc1ccc(-c2nc3cnccn3c2NC2CCCCC2)cc1 (centres undefined)	none
O=C(NCCc1c[nH]c2ccccc12)OCCSS(=O)(=O)O	Apaf-1 act -93
COC(=O)CCC(=O)OC1(C)C(=O)C=C2C=C(C3CC3)N(C3CCCC3)C=C2C1=O (centres undefined)	none
